pEC50, pIC50: −log10 of the molar value.
Legend:
[1] = Antiinflammatory activity in mouse T cells assessed as inhibition of ConA-induced induced T cell proliferation at 0.4 uM incubated for 48 hrs by CCK8 assay relative to control; format: functional
Method in brief: (§1)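 Mouse splenic T cells, isolated by negative selection kit, seeded at 2×10^6 cells/mL in RPMI with penicillin/streptomycin and glutamine. Compound at 2 or 0.4 μM (triplicate wells), DMSO control; Con A 5 μg/mL added, 48 h at 37 °C, 5% CO2. CCK8 absorbance; inhibition rate from test, blank and control wells; three independent experiments.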

[2] = target: T1, Mitogen-activated protein kinase kinase kinase 14 (Homo sapiens, UniProt Q99558); assay: Inhibition of recombinant N-terminal GST-fused human NIK (319 to 947 residues) expressed in baculovirus expression system incubated for 120 mins in presence of ATP by ADP-glo based luminescence assay
Method in brief: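 NIK kinase activity by ADP-Glo: human recombinant MAP3K14 in Tris pH 7.5 buffer with 100 μM Na3VO4, 2 mM DTT, 0.02 mg/mL BSA, 2 mM MgCl2, 5% DMSO; 10 μM ATP; 120 min at room temperature. ADP-Glo reagent 40 min, then detection reagent 40 min; luminescence converted to ADP via standard curve. IC50 from curve fitting; mean ± SD of two independent experiments.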
Target sequence in this assay (Q99558 whole entry, the tested form may be a part): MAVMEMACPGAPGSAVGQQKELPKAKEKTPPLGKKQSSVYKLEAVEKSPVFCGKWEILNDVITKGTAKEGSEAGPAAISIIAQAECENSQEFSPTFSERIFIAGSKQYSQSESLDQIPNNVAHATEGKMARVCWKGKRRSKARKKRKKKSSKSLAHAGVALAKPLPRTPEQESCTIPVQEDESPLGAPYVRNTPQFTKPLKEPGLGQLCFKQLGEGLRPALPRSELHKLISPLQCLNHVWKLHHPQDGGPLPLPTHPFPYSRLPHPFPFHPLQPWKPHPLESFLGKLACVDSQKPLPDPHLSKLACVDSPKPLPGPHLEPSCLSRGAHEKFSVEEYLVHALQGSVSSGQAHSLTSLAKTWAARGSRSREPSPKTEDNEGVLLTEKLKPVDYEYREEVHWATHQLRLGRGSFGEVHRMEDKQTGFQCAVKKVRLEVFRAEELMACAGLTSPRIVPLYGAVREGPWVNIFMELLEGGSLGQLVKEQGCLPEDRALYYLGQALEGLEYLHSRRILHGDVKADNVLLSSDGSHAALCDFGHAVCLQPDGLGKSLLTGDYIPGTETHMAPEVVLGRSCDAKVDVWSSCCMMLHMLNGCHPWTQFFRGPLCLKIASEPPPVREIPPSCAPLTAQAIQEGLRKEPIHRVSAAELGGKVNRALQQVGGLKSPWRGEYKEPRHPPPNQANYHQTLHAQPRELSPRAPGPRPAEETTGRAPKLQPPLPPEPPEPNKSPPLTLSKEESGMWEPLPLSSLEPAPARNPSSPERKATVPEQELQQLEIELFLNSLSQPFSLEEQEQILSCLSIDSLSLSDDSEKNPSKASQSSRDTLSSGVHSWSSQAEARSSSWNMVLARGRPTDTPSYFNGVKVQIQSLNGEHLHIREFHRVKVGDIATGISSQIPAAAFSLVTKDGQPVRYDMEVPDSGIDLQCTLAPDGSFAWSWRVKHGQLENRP

[3] = Cytotoxicity against mouse T cells assessed as cell growth inhibition at 10 uM after 48 hrs by CCK8 assay; format: cell-based
Method in brief: (§2)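 Unstimulated mouse splenic T cells (no Con A) exposed to compound at 10 μM; growth measured by absorbance, with rate computed from test, blank and control well absorbances; mean ± SD of three independent experiments.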

J774 = assay: Antiinflammatory activity in mouse J774 cells assessed as inhibition of LPS-induced NO production at 1 uM preincubated for 2 hrs followed by LPS stimulation and measured after 22 hrs by Griess reagent based assay relative to control; format: functional; conditions: time 24 hrs
[4] = Antiinflammatory activity in mouse T cells assessed as inhibition of ConA-induced induced T cell proliferation at 2 uM incubated for 48 hrs by CCK8 assay relative to control; format: functional; method in brief: as §1
[5] = target: T1, Mitogen-activated protein kinase kinase kinase 14; assay: Inhibition of recombinant N-terminal GST-fused human NIK (319 to 947 residues) expressed in baculovirus expression system assessed as residual activity at 2 uM incubated for 120 mins in presence of ATP by ADP-glo based luminescence assay relative to control
Method in brief: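 Single-point NIK enzyme activity at 2 μM compound with 10 μM ATP; human recombinant MAP3K14, 120 min room-temperature reaction, ADP-Glo luminescence read-out converted to ADP concentration.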
Target sequence in this assay (Q99558 whole entry, looked up, the tested form may be a part): as the sequence (Q99558 whole entry, the tested form may be a part) above

[6] = Cytotoxicity against mouse T cells assessed as cell growth inhibition at 10 uM after 48 hrs by CCK8 assay relative to control; format: cell-based; conditions: read-out: GI; method in brief: as §2
JJN-3 = assay: Antiproliferative activity against human JJN-3 cells transfected with plasmid expressing NIK; format: functional, cell-based
[7] = Intrinsic clearance in dog liver microsomes assessed per mg protein incubated for 10 mins followed by potassium phosphate buffer addition and measured up to 60 mins by LC-MS analysis; format: ADME, Canis lupus familiaris, Microsome; conditions: time <=70 min, read-out: CLH
Method in brief: (§3)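 Rat, dog, monkey and human liver microsomes: compound preincubated with microsomes 10 min at 37 °C; samples quenched at 0, 5, 15, 30, 60 min with tolbutamide/labetalol, plus a 60 min no-cofactor control with 100 mM potassium phosphate buffer. Centrifuged, remaining compound by LC-MS; T1/2 and CL by first-order kinetics.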

[8] = Cmax in Sprague-Dawley rat at 10 mg/kg, po administered as single dose by LC-MS analysis; format: ADME, organism-based; parameters: route oral, dose 10 mg/kg; conditions: in vivo
Method in brief: (§4)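 Male Sprague-Dawley, 8 weeks old, fasted overnight, n = 3; single gavage at 10 mg/kg as 1 mg/mL suspension in 0.5% CMC-Na/0.2% Tween 80. Plasma precipitated with acetonitrile plus internal standards; LC/MS quantitation.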

[9] = Elimination half life in dog liver microsomes incubated for 10 mins followed by potassium phosphate buffer addition and measured up to 60 mins by LC-MS analysis; format: ADME, Canis lupus familiaris, Microsome; conditions: time <=70 min, read-out: LambdaZ
Method in brief: (§5)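 The test compound was pre-incubated with liver microsomes at 37 °C for 10 min. NCF60 wells received 100 mM potassium phosphate buffer and were incubated 1.0 h at 37 °C. The reaction was stopped with a 1:1 tolbutamide/labetalol mixture at 0, 5, 15, 30 and 60 min, then vortexed and centrifuged at 4 °C. Remaining parent compound in the supernatant was measured by LC-MS, and T1/2 was calculated by first-order kinetics.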

[10] = Intrinsic hepatic clearance in monkey; format: ADME, Macaca mulatta; conditions: rhesus monkey, in vivo; read-out: CLH
Method in brief: (§6)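 In vivo intrinsic clearance scaled from microsomal CLint (mL/min/mg protein) × microsomal protein per g liver × liver weight per kg body weight.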

[11] = Intrinsic clearance in monkey liver microsomes assessed per mg protein incubated for 10 mins followed by potassium phosphate buffer addition and measured up to 60 mins by LC-MS analysis; format: ADME, Macaca mulatta, Microsome; conditions: rhesus monkey, time <=70 min, read-out: CLH; method in brief: as §3
[12] = Intrinsic hepatic clearance in human; format: ADME; conditions: read-out: CLH; method in brief: as §6
[13] = Intrinsic hepatic clearance in rat; format: ADME; conditions: in vivo, read-out: CLH; method in brief: as §6
[14] = AUC (0 to infinity) in Sprague-Dawley rat at 1 mg/kg, iv administered as single bolus dose by LC-MS analysis; format: ADME, organism-based; parameters: route intravenous, time infinity, dose 1 mg/kg; conditions: in vivo
Method in brief: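 Male Sprague-Dawley rats, 8 weeks old, fasted overnight, received a single rapid tail-vein bolus. Vehicle was DMSO:PEG200:saline 20:20:60 v/v/v at 0.2 mg/mL. Plasma concentrations were followed over time. Plasma was deproteinised with acetonitrile containing verapamil and glibenclamide, diluted with water and analysed by LC/MS. Values are mean ± SD, n = 3 rats.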

[15] = Volume of distribution in Sprague-Dawley rat at 1 mg/kg, iv administered as single bolus dose by LC-MS analysis; format: ADME, organism-based; conditions: in vivo
Method in brief: (§7)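 Male Sprague-Dawley, 8 weeks old, fasted overnight, n = 3; single IV bolus via tail vein at 1.0 mg/kg in DMSO:PEG200:saline 20:20:60 (0.2 mg/mL). Plasma protein-precipitated with acetonitrile containing internal standards, analysed by LC/MS.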

[16] = Elimination half life in human liver microsomes incubated for 10 mins followed by potassium phosphate buffer addition and measured up to 60 mins by LC-MS analysis; format: ADME, Microsome; conditions: time <=70 min, read-out: LambdaZ; method in brief: as §5
[17] = AUC (0 to infinity) in Sprague-Dawley rat at 10 mg/kg, po administered as single dose by LC-MS analysis; format: ADME, organism-based; parameters: route oral, time infinity, dose 10 mg/kg; conditions: in vivo
Method in brief: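 Male Sprague-Dawley rats, 8 weeks old, fasted overnight, were dosed once by oral gavage. The compound was suspended at 1.0 mg/mL in saline with 0.5% CMC-Na and 0.2% Tween 80. Plasma concentrations were followed over time. Plasma was deproteinised with acetonitrile containing verapamil and glibenclamide, diluted with water and analysed by LC/MS. Values are mean ± SD, n = 3 rats.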

[18] = Elimination half life in rat liver microsomes incubated for 10 mins followed by potassium phosphate buffer addition and measured up to 60 mins by LC-MS analysis; format: ADME, Microsome; conditions: time <=70 min, read-out: LambdaZ; method in brief: as §5
[19] = Tmax in Sprague-Dawley rat at 10 mg/kg, po administered as single dose by LC-MS analysis; format: ADME, organism-based; conditions: in vivo; method in brief: as §4
[20] = Elimination half life in monkey liver microsomes incubated for 10 mins followed by potassium phosphate buffer addition and measured up to 60 mins by LC-MS analysis; format: ADME, Macaca mulatta, Microsome; conditions: rhesus monkey, time <=70 min, read-out: LambdaZ; method in brief: as §5
[21] = Half life in Sprague-Dawley rat at 1 mg/kg, iv administered as single bolus dose by LC-MS analysis; format: ADME, organism-based; conditions: in vivo; method in brief: as §7
[22] = Half life in Sprague-Dawley rat at 10 mg/kg, po administered as single dose by LC-MS analysis; format: ADME, organism-based; conditions: in vivo; method in brief: as §4
[23] = Intrinsic hepatic clearance in dog; format: ADME, Canis lupus familiaris; conditions: in vivo, read-out: CLH; method in brief: as §6
[24] = Intrinsic clearance in rat liver microsomes assessed per mg protein incubated for 10 mins followed by potassium phosphate buffer addition and measured up to 60 mins by LC-MS analysis; format: ADME, Microsome; conditions: time <=70 min, read-out: CLH; method in brief: as §3
[25] = Initial plasma concentration in Sprague-Dawley rat at 1 mg/kg, iv administered as single bolus dose by LC-MS analysis; format: ADME, organism-based; method in brief: as §7
[26] = Clearance in Sprague-Dawley rat at 1 mg/kg, iv administered as single bolus dose by LC-MS analysis; format: ADME, organism-based; conditions: in vivo; method in brief: as §7
[27] = Oral bioavailability in Sprague-Dawley rat at 10 mg/kg administered as single dose by LC-MS analysis; format: ADME, organism-based; conditions: in vivo
[28] = Intrinsic clearance in human liver microsomes assessed per mg protein incubated for 10 mins followed by potassium phosphate buffer addition and measured up to 60 mins by LC-MS analysis; format: ADME, Microsome; conditions: time <=70 min, read-out: CLH; method in brief: as §3

## CN(C)CCN(C)c1cc(-c2cn[nH]c2)c2cc(C#CC(C)(O)c3nccs3)ccc2n1 (stereo not drawn)
[1]
  inhibition at 0.4 µM: 19.9%
[2]
  pIC50: 6.80
[3]
  Activity: Non-Toxic
J774
  inhibition at 1 µM: 34.6%
[4]
  inhibition at 2 µM: 22.7%

## CNc1cc(-c2cn[nH]c2)c2cc(C#CC(C)(O)c3nccs3)ccc2n1 (stereo not drawn)
[1]
  inhibition at 0.4 µM: 18.4%
[2]
  pIC50: 7.59
J774
  inhibition at 1 µM: 46.5%
[4]
  inhibition at 2 µM: 34.5%

## Cn1cc(-c2ccnc3ccc(C#CC(C)(C)O)cc23)cn1
[5]
  Activity: 99.1%

## OC1(C#Cc2ccc3nccc(-c4cn[nH]c4)c3c2)CCCCC1
[2]
  pIC50: 5.22

## CC(O)(C#Cc1ccc2c(c1)N(c1nc(N)ncc1Cl)CC2)c1nccs1 (stereo not drawn)
[1]
  inhibition at 0.4 µM: 19%
[2]
  pIC50: 8.31
J774
  inhibition at 1 µM: 43.9%
[6]
  inhibition at 48 h, 10 µM: 30%
[4]
  inhibition at 2 µM: 59.6%

## CC(O)(/C=C/c1ccc2nccc(-c3cn[nH]c3)c2c1)c1nccs1 (stereo not drawn)
[2]
  pIC50: 5.68

## CN1CCC(n2cc(-c3c[nH]nc3Cl)c3cc(C#CC(C)(C)O)c(F)cc32)CC1
JJN-3
  pEC50: 7.21

## CC(O)(C#Cc1ccc2nc(O)cc(-c3cn[nH]c3)c2c1)c1nccs1 (stereo not drawn)
[1]
  inhibition at 0.4 µM: 23.3%
[2]
  pIC50: 7.41
[3]
  Activity: Non-Toxic
J774
  inhibition at 1 µM: 31.4%
[4]
  inhibition at 2 µM: 27.2%

## CC(O)(C#Cc1ccc(N2CCOCC2)c(Nc2ncnc3[nH]ccc23)c1)c1nccs1 (stereo not drawn)
[3]
  Activity: Non-Toxic

## CC(O)(C#Cc1ccc2nccc(-c3cn[nH]c3)c2c1)c1ccccn1 (stereo not drawn)
[2]
  pIC50: 6.23

## O=C(Nc1ccc2nccc(-c3cn[nH]c3)c2c1)C1CCCC1
[5]
  Activity: 83.6%

## COCCN(C)c1cc(-c2cn[nH]c2)c2cc(C#CC(C)(O)c3nccs3)ccc2n1 (stereo not drawn)
[1]
  inhibition at 0.4 µM: 33%
[2]
  pIC50: 8.28
J774
  inhibition at 1 µM: 51.4%
[6]
  inhibition at 48 h, 10 µM: 30%
[4]
  inhibition at 2 µM: 53.1%

## CN1CCN(c2cc(-c3cn[nH]c3)c3cc(C#CC(C)(O)c4nccs4)ccc3n2)CC1 (stereo not drawn)
[1]
  inhibition at 0.4 µM: 19.4%
[2]
  pIC50: 6.76
J774
  inhibition at 1 µM: 41%
[6]
  inhibition at 48 h, 10 µM: 30%
[4]
  inhibition at 2 µM: 36.7%

## CC(C)(O)C#Cc1ccc2nccc(-c3cn[nH]c3)c2c1
[2]
  pIC50: 5.76

## O=C(Nc1ccc2nccc(-c3cn[nH]c3)c2c1)c1nccs1
[5]
  Activity: 72.3%

## CC(O)(C#Cc1ccc2nc(OCCN3CCOCC3)cc(-c3cn[nH]c3)c2c1)c1nccs1 (stereo not drawn)
[5]
  Activity: 92%

## OC1(C#Cc2ccc3nccc(-c4cn[nH]c4)c3c2)CCCC1
[2]
  pIC50: 6.25

## CC(O)(C#Cc1ccc2nccc(-c3cn[nH]c3)c2c1)c1cccs1 (stereo not drawn)
[2]
  pIC50: 6.28

## CC(O)(C#Cc1ccc2nccc(-c3cn[nH]c3)c2c1)c1nccs1 (stereo not drawn)
[1]
  inhibition at 0.4 µM: 36.1%
[7]
  microsomal CLint: 97.5 µL/min/mg
[8]
  Cmax: 311 ng/mL
[2]
  pIC50: 7.66
[9]
  half-life: 14.2 min
[10]
  CLint scaled: 60.2 mL/min/kg
[11]
  microsomal CLint: 41.8 µL/min/mg
[12]
  CLint scaled: 40.2 mL/min/kg
[3]
  Activity: Non-Toxic
J774
  inhibition at 1 µM: 43.8%
[13]
  CLint scaled: 199 mL/min/kg
[14]
  AUC(0-inf): 408 ng·h/mL
[15]
  Vd: 2.73 L/kg
[16]
  half-life: 33.1 min
[17]
  AUC(0-inf): 885 ng·h/mL
[18]
  half-life: 12.6 min
[4]
  inhibition at 2 µM: 52.5%
[19]
  Tmax: 54 min
[20]
  half-life: 33.2 min
[21]
  half-life: 22.9 min
[22]
  half-life: 71.4 min
[23]
  CLint scaled: 140 mL/min/kg
[24]
  microsomal CLint: 110 µL/min/mg
[25]
  C0: 1000 ng/mL
[26]
  clearance: 43.3 mL/min/kg
[27]
  bioavailability: 21.7%
[28]
  microsomal CLint: 42.6 µL/min/mg

Source: ChEMBL document CHEMBL4673294, “The discovery of quinoline derivatives, as NF-κB inducing kinase (NIK) inhibitors with anti-inflammatory effects in vitro, low toxicities against T cell growth” (Bioorg Med Chem, 2021)
